# Measurements published in article PMC4310348 (Drug Design, Development and Therapy, 2015).
# Experiments:
# MRSA (10) = assay: MIC testing; format: cell-based, methicillin-resistant Staphylococcus aureus
# Summary of the method: (§1)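 Clinical bovine mastitis isolates from Australian dairy cattle, except MRSA isolates, which came from small-animal infections. Streptococci were speciated by biochemical tests and partial 16S rDNA sequencing. S. aureus was separated from coagulase-negative staphylococci by tube coagulase and latex agglutination. MICs followed CLSI guidelines for lipophilic compounds: lowest concentration preventing growth, judged visually and by OD600. MIC50/MIC90 were collated per species.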
# [1] = test system: Streptococcus agalactiae (12); assay: MIC testing; format: cell-based
# Summary of the method: as §1
# [2] = pH-solubility determination of lasalocid; format: physicochemical
# Summary of the method: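 pH–solubility used MilliQ water adjusted with NaOH/HCl, or Universal buffer adjusted with 0.2 M NaOH, over pH 1.8–8. The buffer contained boric, citric and phosphoric acids at 0.04 M each. Excess solid was shaken for 24 hours, filtered through 0.45 µm nylon, diluted and quantified by C8 HPLC-UV at 308 nm. Measurements were made in triplicate.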
# [3] = Solubility of lasalocid in various solvents and milk; format: physicochemical; conditions: thermodynamic from solid
# Summary of the method: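 Excess solid test compound was added to each solvent and shaken for 24 hours. Samples were then filtered through 0.45 µm nylon, diluted and quantified by reversed-phase C8 HPLC with UV detection at 308 nm. The mobile phase was methanol:1.5% acetic acid (90:10) at 1.0 mL/min. All measurements were made in triplicate.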
# [4] = test system: Staphylococcus aureus (20); assay: MIC testing; format: cell-based
# Summary of the method: as §1
# Milk distribution study = format: in vivo, Lactating Holstein dairy cows; conditions: six doses of 150 or 300 mg at 12-hourly intervals per quarter (IVP 7, IVP 8)
# Summary of the method: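 Lactating Holstein cows aged 2–10 years had two contralateral quarters challenged intramammarily with S. uberis. After mastitis was detected, quarters received a PVP–lasalocid solid dispersion in Miglyol 812/Aerosil R972 after each milking, six infusions 12-hourly. Milk was sampled at set times, with time 0 at the first dose. Samples of 100 µL were extracted with 900 µL methanol, centrifuged and analysed by C8 HPLC-UV at 308 nm.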
# [5] = test system: Coagulase-negative staphylococci (14); assay: MIC testing; format: cell-based
# Summary of the method: as §1
# [6] = test system: Streptococcus uberis (11); assay: MIC testing; format: cell-based
# Summary of the method: as §1
# [7] = test system: Gram-positive mastitis organisms (57); assay: MIC testing; format: cell-based; conditions: all 57 Gram-positive bovine mastitis isolates
# Summary of the method: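 MICs were run per CLSI guidelines for lipophilic compounds across the pooled bovine mastitis isolates. MIC was the lowest concentration preventing growth, judged visually and by OD600. MIC50 and MIC90 are the lowest concentrations inhibiting 50% and 90% of the whole collection.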
smiles,measurement,setting,value
CC[C@@H](C(=O)[C@@H](C)[C@@H](O)[C@H](C)CCc1ccc(C)c(O)c1C(=O)O)[C@H]1O[C@](CC)([C@H]2CC[C@](O)(CC)[C@H](C)O2)C[C@@H]1C [lasalocid],MIC50,"MRSA (10); Staphylococcus aureus, MRSA",0.5 µg/mL
same,MIC90,"MRSA (10); Staphylococcus aureus, MRSA",0.5 µg/mL
same,MIC range,MRSA (10); n=10 isolates from small animals,0.25 to 0.5 µg/mL
same,MIC50,[1]; Streptococcus agalactiae,2 µg/mL
same,MIC90,[1]; Streptococcus agalactiae,4 µg/mL
same,MIC range,[1]; n=12 isolates,2 to 4 µg/mL
same,Solubility at pH 1.8,[2]; MilliQ water with NaOH and HCl for pH adjustment,non-detectable
same,Solubility at pH 1.8,[2]; Universal buffer,nondetectable
same,solubility at 24 h,"[2]; Universal buffer, pH 8, aqueous buffer, thermodynamic from solid",9.66 ± 0.04 µg/mL
same,solubility at 24 h,"[3]; DMSO, organic solvent or mixture",298000 ± 42400 µg/mL
same,solubility at 24 h,"[3]; MilliQ water, water",750 ± 100 µg/mL
same,solubility at 24 h,"[3]; methanol, organic solvent or mixture",84700 ± 1630 µg/mL
same,solubility at 24 h,"[3]; milk, plasma or biological fluid",438 ± 13.1 µg/mL
same,MIC50,[4]; Staphylococcus aureus,1 µg/mL
same,MIC90,[4]; Staphylococcus aureus,1 µg/mL
same,MIC range,[4]; n=20 isolates,0.5 to 1 µg/mL
same,Time after the first dose until which high milk concentration was maintained,Milk distribution study,72 h
same,Time after the first treatment by which residues in milk were not detectable,Milk distribution study,≤ 144 h
same,Time of peak lasalocid concentration in milk after the first dose,Milk distribution study,24 h
same,MIC50,[5],1 µg/mL
same,MIC90,[5],2 µg/mL
same,MIC range,[5]; n=14 isolates,0.5 to 2 µg/mL
same,MIC50,[6]; Streptococcus uberis,0.5 µg/mL
same,MIC90,[6]; Streptococcus uberis,0.5 µg/mL
same,MIC range,[6]; n=11 isolates,0.5 to 1 µg/mL
same,MIC50,[7],2 µg/mL
same,MIC90,[7],4 µg/mL
